The source made the active and inactive calls. The calls are words filed in the database; no cut-off is given here.
Experiments:
[1] = tested on: Staphylococcus aureus; experiment: Antibacterial activity against methicillin-resistant Staphylococcus aureus isolate M5 after 16 to 20 hrs by broth microdilution method; assay type: functional
Method in brief: (§1)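 CLSI broth microdilution in cation-adjusted Mueller-Hinton broth. A 4-6 h culture was diluted to about 10⁶ CFU/mL and mixed 1:1 with twofold compound dilutions (256–0.5 µg/mL before mixing) prepared from aqueous stocks. Plates were incubated at 37 °C for 16-20 h. Each concentration was tested in duplicate, and the experiment was repeated at least twice.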

[2] = tested on: Klebsiella pneumoniae; experiment: Antibacterial activity against carbapenemase-producing Klebsiella pneumoniae isolate K3 after 16 to 20 hrs by broth microdilution method; assay type: functional
Method in brief: (§2)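 Broth microdilution per CLSI in cation-adjusted Mueller-Hinton broth; 4-6 h cultures (~10⁸ CFU/mL) diluted to ~10⁶ CFU/mL and mixed 1:1 with twofold dilutions of water-dissolved compound (256 to 0.5 µg/mL). Incubated 16-20 h at 37 °C; MIC read visually. Each concentration run in duplicate, whole experiment repeated at least twice. MRSA, KPC and NDM-1 strains were clinical isolates.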

[3] = tested on: Staphylococcus aureus; experiment: Induction of cytoplasmic membrane depolarization in Staphylococcus aureus ATCC 29213 at 20 ug/ml measured every 2 mins for 12 mins by diSC35 staining based fluorescence assay; assay type: functional, organism-based
Method in brief: (§3)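 Mid-log cells (4–6 h) pelleted, washed and resuspended (~10^8 CFU/mL) in PBS for S. aureus, or in 5 mM HEPES, 5 mM glucose and 100 mM KCl (1:1:1) for E. coli. Preloaded with diSC35 (10 µM, 50 µL), 30 min for S. aureus and 40 min plus EDTA (200 µM, 50 µL) for E. coli. Baseline read 8 min (ex 622/em 670 nm), then compound added to 20 µg/mL final and read every 2 min for 12 min. Water control.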

[4] = tested on: Enterobacteriaceae; experiment: Antibacterial activity against NDM-1-producing Enterobacteriaceae isolate N3 after 16 to 20 hrs by broth microdilution method; assay type: functional; method in brief: as §2
[5] = tested on: Staphylococcus aureus; experiment: Antibacterial activity against methicillin-resistant Staphylococcus aureus isolate M8 after 16 to 20 hrs by broth microdilution method; assay type: functional; method in brief: as §1
[6] = tested on: Klebsiella pneumoniae; experiment: Antibacterial activity against carbapenemase-producing Klebsiella pneumoniae isolate K1 after 16 to 20 hrs by broth microdilution method; assay type: functional; method in brief: as §2
[7] = tested on: Enterobacteriaceae; experiment: Antibacterial activity against NDM-1-producing Enterobacteriaceae isolate N6 after 16 to 20 hrs by broth microdilution method; assay type: functional; method in brief: as §2
[8] = tested on: Staphylococcus aureus; experiment: Antibacterial activity against methicillin-resistant Staphylococcus aureus isolate M9 after 16 to 20 hrs by broth microdilution method; assay type: functional; method in brief: as §1
[9] = tested on: Staphylococcus aureus; experiment: Antibacterial activity against methicillin-resistant Staphylococcus aureus isolate M6 after 16 to 20 hrs by broth microdilution method; assay type: functional; method in brief: as §1
[10] = tested on: Klebsiella pneumoniae; experiment: Antibacterial activity against carbapenemase-producing Klebsiella pneumoniae isolate K7 after 16 to 20 hrs by broth microdilution method; assay type: functional; method in brief: as §2
[11] = tested on: Staphylococcus aureus; experiment: Antibacterial activity against methicillin-resistant Staphylococcus aureus after 16 to 20 hrs by broth microdilution method; assay type: functional; method in brief: as §1
[12] = tested on: Enterobacteriaceae; experiment: Antibacterial activity against NDM-1-producing Enterobacteriaceae isolate N9 after 16 to 20 hrs by broth microdilution method; assay type: functional; method in brief: as §2
[13] = tested on: Klebsiella pneumoniae; experiment: Antibacterial activity against carbapenemase-producing Klebsiella pneumoniae isolate K9 after 16 to 20 hrs by broth microdilution method; assay type: functional; method in brief: as §2
[14] = tested on: Enterobacteriaceae; experiment: Antibacterial activity against NDM-1-producing Enterobacteriaceae after 16 to 20 hrs by broth microdilution method; assay type: functional; method in brief: as §2
[15] = tested on: Enterobacteriaceae; experiment: Antibacterial activity against NDM-1-producing Enterobacteriaceae isolate N1 after 16 to 20 hrs by broth microdilution method; assay type: functional; method in brief: as §2
[16] = tested on: Staphylococcus aureus; experiment: Antibacterial activity against methicillin-resistant Staphylococcus aureus isolate M10 after 16 to 20 hrs by broth microdilution method; assay type: functional; method in brief: as §1
[17] = tested on: Enterobacteriaceae; experiment: Antibacterial activity against NDM-1-producing Enterobacteriaceae isolate N4 after 16 to 20 hrs by broth microdilution method; assay type: functional; method in brief: as §2
[18] = tested on: Escherichia coli; experiment: Induction of outer membrane permeabilization in Escherichia coli ATCC 25922 at 20 ug/ml measured every 2 mins for 12 mins by NPN staining based fluorescence assay; assay type: functional, organism-based
Method in brief: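 Mid-log E. coli (~10^8 CFU/mL) in black plates pre-incubated about 40 min with NPN (10 µM, 50 µL). Baseline read 8 min (ex 350/em 420 nm), then compound added to 20 µg/mL final and fluorescence followed every 2 min for 12 min. Water-treated control.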

[19] = tested on: Klebsiella pneumoniae; experiment: Antibacterial activity against carbapenemase-producing Klebsiella pneumoniae isolate K8 after 16 to 20 hrs by broth microdilution method; assay type: functional; method in brief: as §2
[20] = tested on: Enterobacteriaceae; experiment: Antibacterial activity against NDM-1-producing Enterobacteriaceae isolate N2 after 16 to 20 hrs by broth microdilution method; assay type: functional; method in brief: as §2
[21] = tested on: Staphylococcus aureus; experiment: Induction of inner membrane permeabilization in Staphylococcus aureus ATCC 29213 at 20 ug/ml measured every 2 mins for 12 mins by propidium iodide staining based fluorescence assay; assay type: functional, organism-based
Method in brief: (§4)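 Mid-log cells (~10^8 CFU/mL) pre-incubated with propidium iodide (10 µM, 50 µL), 30 min for S. aureus and 40 min for E. coli. Fluorescence (ex 535/em 617 nm) read for 8 min, then compound added to 20 µg/mL final and monitored every 2 min for 12 min. Water-treated control.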

[22] = tested on: Staphylococcus aureus; experiment: Antibacterial activity against methicillin-resistant Staphylococcus aureus isolate M2 after 16 to 20 hrs by broth microdilution method; assay type: functional; method in brief: as §1
[23] = tested on: Klebsiella pneumoniae; experiment: Antibacterial activity against carbapenemase-producing Klebsiella pneumoniae isolate K4 after 16 to 20 hrs by broth microdilution method; assay type: functional; method in brief: as §2
[24] = tested on: Klebsiella pneumoniae; experiment: Antibacterial activity against carbapenemase-producing Klebsiella pneumoniae isolate K2 after 16 to 20 hrs by broth microdilution method; assay type: functional; method in brief: as §2
[25] = tested on: Enterobacteriaceae; experiment: Antibacterial activity against NDM-1-producing Enterobacteriaceae isolate N10 after 16 to 20 hrs by broth microdilution method; assay type: functional; method in brief: as §2
[26] = tested on: Enterococcus faecalis; experiment: Antibacterial activity against Enterococcus faecalis after 16 to 20 hrs by broth microdilution method; assay type: functional; method in brief: as §2
[27] = tested on: Klebsiella pneumoniae; experiment: Antibacterial activity against carbapenemase-producing Klebsiella pneumoniae isolate K6 after 16 to 20 hrs by broth microdilution method; assay type: functional; method in brief: as §2
[28] = tested on: Enterobacteriaceae; experiment: Antibacterial activity against NDM-1-producing Enterobacteriaceae isolate N7 after 16 to 20 hrs by broth microdilution method; assay type: functional; method in brief: as §2
[29] = Hemolytic activity in sheep RBC after 1 hr; assay type: ADME, cell-based, Ovis aries, Erythrocyte; settings: sheep red blood cells (erythrocytes)
Method in brief: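 Sheep RBCs suspended at 5% in PBS; 150 µL added to 50 µL compound dilutions (5120 to 10 µg/mL series). Incubated 1 h at 37 °C, then centrifuged; supernatant absorbance read at 540 nm. Lysis (%) = (A−A0)/(Atotal−A0)×100, with untreated 5% RBC as A0 and 0.1% Triton X-100 as total.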

[30] = tested on: Enterobacteriaceae; experiment: Antibacterial activity against NDM-1-producing Enterobacteriaceae isolate N8 after 16 to 20 hrs by broth microdilution method; assay type: functional; method in brief: as §2
[31] = tested on: Klebsiella pneumoniae; experiment: Antibacterial activity against carbapenemase-producing Klebsiella pneumoniae after 16 to 20 hrs by broth microdilution method; assay type: functional; method in brief: as §2
[32] = tested on: Enterobacteriaceae; experiment: Antibacterial activity against NDM-1-producing Enterobacteriaceae isolate N5 after 16 to 20 hrs by broth microdilution method; assay type: functional; method in brief: as §2
[33] = tested on: Klebsiella pneumoniae; experiment: Antibacterial activity against carbapenemase-producing Klebsiella pneumoniae isolate K10 after 16 to 20 hrs by broth microdilution method; assay type: functional; method in brief: as §2
[34] = tested on: Staphylococcus aureus; experiment: Antibacterial activity against Staphylococcus aureus ATCC 29213 after 16 to 20 hrs by broth microdilution method; assay type: functional; method in brief: as §1
[35] = tested on: Klebsiella pneumoniae; experiment: Antibacterial activity against carbapenemase-producing Klebsiella pneumoniae isolate K5 after 16 to 20 hrs by broth microdilution method; assay type: functional; method in brief: as §2
[36] = tested on: Escherichia coli; experiment: Antibacterial activity against Escherichia coli ATCC 25922 after 16 to 20 hrs by broth microdilution method; assay type: functional; method in brief: as §2
[37] = tested on: Staphylococcus aureus; experiment: Antibacterial activity against methicillin-resistant Staphylococcus aureus isolate M1 after 16 to 20 hrs by broth microdilution method; assay type: functional; method in brief: as §1
[38] = tested on: Escherichia coli; experiment: Induction of cytoplasmic membrane depolarization in Escherichia coli ATCC 25922 at 20 ug/ml measured every 2 mins for 12 mins by diSC35 staining based fluorescence assay; assay type: functional, organism-based; method in brief: as §3
[39] = tested on: Staphylococcus aureus; experiment: Antibacterial activity against methicillin-resistant Staphylococcus aureus isolate M4 after 16 to 20 hrs by broth microdilution method; assay type: functional; method in brief: as §1
[40] = tested on: Escherichia coli; experiment: Induction of inner membrane permeabilization in Escherichia coli ATCC 25922 at 20 ug/ml measured every 2 mins for 12 mins by propidium iodide staining based fluorescence assay; assay type: functional, organism-based; method in brief: as §4
[41] = tested on: Staphylococcus aureus; experiment: Antibacterial activity against methicillin-resistant Staphylococcus aureus isolate M7 after 16 to 20 hrs by broth microdilution method; assay type: functional; method in brief: as §1
[42] = tested on: Staphylococcus aureus; experiment: Antibacterial activity against methicillin-resistant Staphylococcus aureus isolate M3 after 16 to 20 hrs by broth microdilution method; assay type: functional; method in brief: as §1
[43] = tested on: Salmonella enterica; experiment: Antibacterial activity against Salmonella enterica after 16 to 20 hrs by broth microdilution method; assay type: functional; method in brief: as §2
[44] = tested on: Escherichia coli; experiment: Ratio of MIC for Escherichia coli ATCC 25922 after 20 serial passages to MIC for Escherichia coli ATCC 25922; assay type: functional, organism-based
Method in brief: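 Sub-MIC serial passaging: after an initial broth microdilution MIC, cells grown at MIC/2 were transferred into a new MIC assay after each 24 h incubation, for 20 passages. MIC was plotted against days to follow resistance development. Passaging controls were norfloxacin for S. aureus and colistin for E. coli.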

With `CCCCCCCCN(CCCCCCCC)C(=O)[C@@H](N)C(C)O.Cl` (some centres undefined) the MIC [1] was 8 µg/mL, the MIC [2] was 64 µg/mL and the Activity [3] was “Active”. It also gave an MIC [4] of 64 µg/mL, an MIC [5] of 8 µg/mL and an MIC [6] of 64 µg/mL. The MIC [7] was > 64 µg/mL, the MIC [8] was 8 µg/mL and the MIC [9] was 8 µg/mL. For the same compound, the MIC [10] was 64 µg/mL, the MIC [11] was 8 µg/mL and the MIC [12] was > 64 µg/mL. For the same compound, the MIC [13] was 64 µg/mL, the MIC [14] was 64 µg/mL and the MIC [15] was > 64 µg/mL. The MIC [16] was 8 µg/mL, the MIC [17] was 64 µg/mL and the Activity [18] was “Active”. For the same compound, the MIC [19] was 64 µg/mL, the MIC [20] was > 64 µg/mL and the Activity [21] was “Active”. It also gave an MIC [22] of 4 µg/mL, an MIC [23] of 64 µg/mL and an MIC [24] of 64 µg/mL. The MIC [25] was > 64 µg/mL, the MIC [26] was 8 µg/mL and the MIC [27] was 64 µg/mL. The MIC [28] was > 64 µg/mL, the HC50 at 1 h [29] was 268 µg/mL and the MIC [30] was > 64 µg/mL. The MIC [31] was 64 µg/mL, the MIC [32] was 64 µg/mL and the MIC [33] was 64 µg/mL. The MIC [34] was 4 µg/mL, the MIC [35] was 64 µg/mL and the MIC [36] was 16 µg/mL. For the same compound, the MIC [37] was 8 µg/mL, the Activity [38] was “Active” and the MIC [39] was 4 µg/mL. The Activity [40] was “Active”, the MIC [41] was 8 µg/mL and the MIC [42] was 4 µg/mL. It also gave an MIC [43] of 64 µg/mL.

COLISTIN showed a Ratio [44] of 32.

Reference: ChEMBL document CHEMBL4130549, “Synthesis and bioactivities study of new antibacterial peptide mimics: The dialkyl cationic amphiphiles” (Eur J Med Chem, 2018)
